{
  "source": "ChEMBL document CHEMBL1150625",
  "about": "“New terpenoid constituents from Eunicea pinta” (J Nat Prod, 2002)",
  "key": {"TK-10": {"system": "TK-10", "test": "Cytotoxicity against human TK10 cells", "format": "functional, cell-based", "procedure,_shortened": "(§1)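 Tested in vitro in the NCI 60 human tumour cell-line panel, with the screen run at the National Cancer Institute. Growth inhibition was read for each line and reported as IC50 in µg/mL.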"}, "NCI-H322M": {"system": "NCI-H322M", "test": "Cytotoxicity against human NCI-H322M cells", "format": "functional, cell-based", "procedure,_shortened": "as §1"}, "A498": {"system": "A498", "test": "Cytotoxicity against human A498 cells", "format": "functional, cell-based", "procedure,_shortened": "as §1"}, "ACHN": {"system": "ACHN", "test": "Cytotoxicity against human ACHN cells", "format": "functional, cell-based", "procedure,_shortened": "as §1"}, "CAKI-1": {"system": "CAKI-1", "test": "Cytotoxicity against human Caki1 cells", "format": "functional, cell-based", "procedure,_shortened": "as §1"}, "[1]": {"system": "Mycobacterium tuberculosis", "test": "Antitubercular activity against Mycobacterium tuberculosis H37Rv assessed as inhibition of microbial growth at 6.25 ug/mL", "format": "functional"}, "MOLT-4": {"system": "MOLT-4", "test": "Cytotoxicity against human MOLT4 cells", "format": "functional, cell-based", "procedure,_shortened": "as §1"}, "SR": {"system": "SR", "test": "Cytotoxicity against human SR cells", "format": "functional, cell-based", "procedure,_shortened": "as §1"}},
  "note": "The source made the active and inactive calls. The rule behind the calls is not given here.",
  "data": [
    {"smiles": "C=C1C(=O)O[C@H]2C(=O)[C@H](C)CCC/C(C)=C/CC[C@@]3(C)O[C@@H]3C[C@@H]12", "values": [
      {"measurement": "IC50", "setting": "TK-10", "result": 0.13, "unit": "µg/mL"},
      {"measurement": "IC50", "setting": "NCI-H322M", "result": 0.9, "unit": "µg/mL"}
    ]},
    {"smiles": "C=C[C@H]1CC[C@H]2[C@@H]3CC=C4C[C@@H](O[C@@H]5OC[C@@H](O)[C@H](O)[C@H]5O)CC[C@]4(C)[C@H]3CC[C@]12C", "values": [
      {"measurement": "IC50", "setting": "A498", "result": 4.2, "unit": "µg/mL"},
      {"measurement": "IC50", "setting": "ACHN", "result": 2.8, "unit": "µg/mL"},
      {"measurement": "IC50", "setting": "CAKI-1", "result": 6.6, "unit": "µg/mL"},
      {"measurement": "inhibition at 6.25 µg/mL", "setting": "[1]", "result": 52, "unit": "%"}
    ]},
    {"smiles": "C=C1C(=O)O[C@H]2C(=O)[C@H](C)CCC[C@](C)(OO)/C=C/C[C@@]3(C)O[C@@H]3C[C@@H]12", "note": "[UPROLIDE H]", "values": [
      {"measurement": "IC50", "setting": "MOLT-4", "result": 0.01, "unit": "µg/mL"},
      {"measurement": "IC50", "setting": "SR", "result": 0.07, "unit": "µg/mL"},
      {"measurement": "inhibition", "setting": "[1]", "result": "inactive"}
    ]},
    {"smiles": "C=C1C(=O)OC2C(=O)[C@H](C)CCC/C(C)=C/CC[C@@]3(C)O[C@@H]3C[C@@H]12", "note": "(stereo not given in full)", "values": [
      {"measurement": "inhibition", "setting": "[1]", "result": "inactive"}
    ]}
  ]
}
